# Compound activity deposited in PubChem by several laboratories.
# PP1 inh – counter-screen for PP5 inhibitors: inhibitors of human PP1-alpha. P62136. purified PP1alpha, OMFP fluorescence. inhibition, % at 6.7 µM. actives 0.9% (n = 320,000);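 active = inhibition above the mean inhibition of all tested compounds plus 3 SD, computed separately for each screening campaign, cut at about 15% in these data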
# GSTO1 counter – GSTO1 inhibition, counter-screen for RBBP9 inhibitors. P78417. recombinant GSTO1, activity-based probe fluorescence polarization. inhibition, % at 5.96 µM. actives 1.1% (n = 300,000);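 active = inhibition above the campaign mean inhibition plus 3 SD, cut at about 35% in these data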;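 also: 0% = GSTO1-1 with DMSO and 100% = wells lacking GSTO1-1 enzyme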
# PP5 inh – inhibitors of human protein phosphatase 5 (PP5) | P53041 | purified PP5c, OMFP substrate fluorescence | inhibition, % at 6.7 µM | actives 0.18% (n = 320,000) | AID 1987;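 active = inhibition above the campaign's mean inhibition across all tested compounds plus 3 SD, cut at about 9.5% in these data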;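 also: 0% = DMSO only and 100% = 100 µM cantharidin control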
# Apaf1 inhib – human Apaf-1 inhibition | O14727 | AID 489030 | actives 0.71% (n = 330,000) | inhibition, % at 20 µM | reconstituted apoptosome caspase-3 activity, DEVD-Rh110 fluorescence; active = inhibition of at least 40% at 20 µM;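 also: plate controls were DMSO wells for no effect and DEVD-CHO caspase inhibitor wells for full effect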
# Target sequence (O14727 whole entry, looked up): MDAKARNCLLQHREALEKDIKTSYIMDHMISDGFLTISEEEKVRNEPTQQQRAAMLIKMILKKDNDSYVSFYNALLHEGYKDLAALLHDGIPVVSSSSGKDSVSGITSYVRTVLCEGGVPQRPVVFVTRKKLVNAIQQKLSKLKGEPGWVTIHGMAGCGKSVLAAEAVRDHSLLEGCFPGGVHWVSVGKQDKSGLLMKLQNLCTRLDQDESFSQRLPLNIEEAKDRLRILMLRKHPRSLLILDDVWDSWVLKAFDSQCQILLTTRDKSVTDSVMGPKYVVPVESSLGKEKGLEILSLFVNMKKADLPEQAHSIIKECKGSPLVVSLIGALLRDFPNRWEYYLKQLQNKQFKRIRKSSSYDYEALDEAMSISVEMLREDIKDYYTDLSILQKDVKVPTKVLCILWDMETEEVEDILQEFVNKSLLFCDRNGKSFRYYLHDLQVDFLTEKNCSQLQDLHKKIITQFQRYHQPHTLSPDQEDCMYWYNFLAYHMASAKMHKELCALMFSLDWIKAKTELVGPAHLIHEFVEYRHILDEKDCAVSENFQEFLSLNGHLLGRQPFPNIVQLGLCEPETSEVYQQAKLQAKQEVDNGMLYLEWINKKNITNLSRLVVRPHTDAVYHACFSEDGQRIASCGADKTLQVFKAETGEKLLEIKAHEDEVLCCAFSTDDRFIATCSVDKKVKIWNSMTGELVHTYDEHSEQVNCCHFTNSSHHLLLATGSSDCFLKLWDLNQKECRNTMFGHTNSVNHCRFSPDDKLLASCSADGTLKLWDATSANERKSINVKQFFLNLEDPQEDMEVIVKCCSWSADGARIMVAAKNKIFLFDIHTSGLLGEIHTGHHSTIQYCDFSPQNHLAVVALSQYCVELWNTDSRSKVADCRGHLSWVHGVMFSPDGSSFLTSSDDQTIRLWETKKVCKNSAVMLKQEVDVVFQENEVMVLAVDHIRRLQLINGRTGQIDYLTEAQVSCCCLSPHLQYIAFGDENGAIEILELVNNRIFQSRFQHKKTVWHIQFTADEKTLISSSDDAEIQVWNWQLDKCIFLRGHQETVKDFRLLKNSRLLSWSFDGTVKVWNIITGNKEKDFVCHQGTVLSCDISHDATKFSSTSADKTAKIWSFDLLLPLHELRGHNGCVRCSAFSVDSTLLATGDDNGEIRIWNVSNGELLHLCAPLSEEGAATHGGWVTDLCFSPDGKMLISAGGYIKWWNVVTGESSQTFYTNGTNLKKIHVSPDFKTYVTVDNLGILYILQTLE
#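 detection = Rh110 fluorescence intensity | test system = biochemical Apaf-1 apoptosome reconstitution | also added = cytochrome c and DEVD-Rh110 substrate | schedule = 30 min plus 50 min, RT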
# TDP2 inh – TDP2 (human) inhibition, absorbance primary screen; O95551; recombinant TDP2, T5PNP hydrolysis, p-nitrophenol absorbance 415 nm; inhibition, % at 12.8 µM; actives 0.34% (n = 370,000); AID 720702;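 active = inhibition above the mean of all tested compounds plus 3 SD, set per campaign, cut at about 25% in these data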;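 also: 0% = DMSO with enzyme and 100% = buffer with substrate but no TDP2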
#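 Assay system: recombinant human TDP2 / Reagent: T5PNP substrate at 5 mM, a TopII-DNA adduct mimic / Measured by: epi absorbance from released p-nitrophenol / Evaluation: % inhibition relative to enzyme-containing and enzyme-free wells / Control set: enzyme-free and DMSO wells / Replicates: each compound tested once, singlicate / Schedule: enzyme reaction with compound for 2 h at 37 °C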
# An asterisk follows results filed as active; / = no result shown. Compounds with a hit are over-represented: about 2.1% of the library has one in this group of screens.
SMILES,PP1 inh,GSTO1 counter,PP5 inh,Apaf1 inhib,TDP2 inh
C=CCNC(=S)NNC(=O)c1ccc(Br)cc1,1,9,-2,5,9
O=C(NCCO)[C@H](Cc1ccccc1)NC1(C(=O)NCCN2CCOCC2)CCCCC1,/,/,/,/,4
C[C@H]1COc2cccc(N3CCC[C@@H]3CO)c2S(=O)(=O)N1,/,/,/,/,-12
CCCc1c(Cc2cccc(F)c2)ncn1CCc1ccccc1OC,/,/,/,/,0
CCSc1nnc(NC(=O)C2CC=CCC2C(=O)O)s1 (centres undefined),16*,-5,-2,-6,-10
COc1ccc(Nc2cc(C)nc(NCc3ccccc3)n2)cc1,10,-2,5,13,0
O=C(CCl)Nc1ccccc1C(=O)NCc1ccccc1,-8,86*,0,-5,-12
COC(=O)[C@]12C[C@H](CC(=O)N3CCCC3)C(=O)N(CCc3ccc(OC)c(OC)c3)C1=C[C@H](C1CCCC1)O[C@@H]2C,/,/,/,/,-4
Cc1ccc(C)c(NC(=O)c2cc(-c3ccc(Cl)cc3)nc3ccccc23)c1,/,/,/,/,-10
CN1C(=O)S/C(=C/c2cccnc2)C1=O,1,5,1,4,-11
NC(=O)CC(NC(=O)c1ccc(Br)cc1)c1ccc(N2CCCCCCC2)c([N+](=O)[O-])c1 (centres undefined),7,7,6,18,-23
COc1ccc(S(=O)(=O)Nc2cc(Sc3ncn[nH]3)c(O)c3ccccc23)cc1,/,/,/,/,65*
C/C(CCC(=O)O)=N/Nc1ccc([N+](=O)[O-])cc1[N+](=O)[O-],-9,38*,3,9,1
COc1ccc(OC)c(NC(=O)c2cc(S(=O)(=O)NCc3ccco3)ccc2F)c1,0,36*,3,-8,-8
C[C@H](CO)N1C[C@H](C)[C@@H](CN(C)C(=O)Nc2ccc(-c3cccs3)cc2)OCc2cn(nn2)CCCC1=O,/,/,/,/,5
Cc1cc(C(=O)COc2ccccc2C(N)=O)c(C)n1C,-6,-4,-1,10,14
O=C(CSc1nnc(-c2ccccn2)n1Cc1ccco1)c1ccc(Cl)cc1,11,35*,0,12,-7
Cc1ccc2nc(N3C(=O)C(O)=C(C(=O)c4ccc(C)o4)C3c3ccco3)sc2c1 (centres undefined),16*,/,5,14,3
CCCCCCCCOC(=O)c1c(CSC(=N)N)n(C)c2cc(Br)c(OC(C)=O)cc12,17*,-50,3,14,-10
CCc1c(Cc2cccc(F)c2)ncn1CCc1ccccc1OC,/,/,/,/,3
O=[N+]([O-])c1cnc2ccccc2c1,0,6,0,-2,11
Cc1ccc(NC(=O)Cn2nnc(C(=O)Nc3ccc(C)c(C)c3)c2N)cc1,16*,-20,1,11,-4
C/C=C/C(=O)N1CCC(C(=O)NC2CCCc3ccccc32)CC1 (centres undefined),/,/,/,/,1
CC(C)(C)c1ccc(S(=O)(=O)N2CCC(C(=O)NCc3cccs3)CC2)cc1,/,/,/,/,10
COC(=O)C1=C(C)N(C)C(=NCc2ccc(C(F)(F)F)cc2)NC1c1ccc(F)cc1 (centres undefined),/,/,/,/,-8
SMILES,PP1 inh,GSTO1 counter,PP5 inh,Apaf1 inhib,TDP2 inh
CCCCN(CCCC)CCCNC(=O)Cn1cc(C)c(=O)[nH]c1=O,/,/,/,/,10
Cc1ccc(O)c(NC(=O)c2noc(C(C)C)c2[N+](=O)[O-])c1,0,35*,-1,-9,-9
Cc1ccc(NC(=O)N2C3CCCC2CC(NC(=O)C2CC2)C3)cc1 (centres undefined),2,0,3,8,9
CCOC(=O)c1sc(-c2ccc(C(F)(F)F)cc2)nc1O,17*,11,-1,5,-3
COC(=O)c1ccc(Cn2nnc3c(=O)[nH]c(C4CCN(S(=O)(=O)c5cc(C)ccc5C)CC4)nc32)cc1,16*,0,6,25,6
O=C(O)CSc1cc(NS(=O)(=O)c2ccc(Cl)cc2)c2ccccc2c1O,4,88*,2,/,63*
Nn1c(SCC(=O)Nc2ccc(Br)cn2)nnc1-c1n[nH]c2c1CCC2,/,/,/,/,-9
